# PubChem BioAssay
# The source made the active and inactive calls. Unless noted, no stated cut-off is given here; in the data, active means inhibition above about 30%; inactive means the rest.
# Legend:
# [1] = reducers of endogenous Her2 protein level, primary screen, SKBR3 breast tumor cells, AlphaScreen, ATP viability (AID 461;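 active means Her2 level under about 52% in both replicate screens, with viability over 70% of control, limit read from the data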;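 on Her2 level: lower value means less Her2 protein in the cells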;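 on viability: percent of carrier control wells set as 100% viability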); details: 18-24 h, measured here: SKBR3 viability, ATP luminescence, at 10 µM
# [2] = molecular target: Receptor tyrosine-protein kinase erbB-2 (Homo sapiens) (UniProt P04626); test: as above; details: 18-24 h, at 10 µM, stronger effect = lower value
# [3] = SK-BR-3 cell growth inhibitors, pilot screen, 24 h, human (AID 572;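 active means viability at or below 10% of carrier control in both of two separate runs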;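 further: compound exposure lasted between 18 and 24 h rather than exactly 24 h; 100% = carrier-treated control wells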); details: SK-BR-3 viability, CellTiter-Glo luminescence, at 10 µM, stronger effect = lower value
# [4] = HUVEC growth inhibition – cell-based, human, primary screen (AID 575;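 active means viability at or below 30% in both replicate assays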;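 further: 100% = median of untreated cell wells with 0.1% DMSO on each plate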); details: HUVEC proliferation, CellTiter-Glo luminescence, 72 h; at 10 µM; stronger effect = lower value
# Method in brief: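 Test system: primary human umbilical vein endothelial cells; medium: endothelial basal medium with 2% FBS plus growth supplements; dosing: 10 µM compound only; times: 72 h treatment at 37 °C; signal: CTG luminescence; read-out: % viability relative to median vehicle-well signal on each plate; control set: vehicle and MePR control wells; plate: 384-well, collagen-coated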
# [5] = growth inhibitors of H69AR lung tumor, primary screen, human, duplicate replicates (AID 580;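 active means viability at or under a set limit in both replicates, limit being median viability minus 3 SD, cut at about 48% in these data, passing the limit was not always enough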;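 further: 100% = mean luminescence of untreated wells and 0% = no signal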); details: H69AR lung tumor cells viability, ATP luminescence, 72 h; at 10 µM; stronger effect = lower value
# [6] = reversal of MRP1-mediated doxorubicin resistance, pilot screen, H69AR cells, doxorubicin co-treatment (AID 601;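 active means viability loss from added drug above about 55%, and viability with drug at most 40%, in both replicates, limit read from the data, passing the limit was not always enough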); details: CellTiter-Glo, 72 h, at 10 µM; for differential viability (reversal): stronger effect = higher value
# [7] = 384-well plate pilot, post-Golgi transport modulator project, inhibition of yeast transport mutant growth (AID 636; in the data active means inhibition above about 31%); details: absorbance 615 nm, about 18 h, stronger effect = higher value
# [8] = growth suppression of yeast trafficking mutant, preliminary HTS, modulators of trafficking downstream of Golgi apparatus project, 1536-format plate, OD 615 nm (AID 637); details: yeast transport mutant growth, absorbance 615 nm, 18 h; stronger effect = higher value
# [9] = H69AR cells + 2 uM doxorubicin, measured here: viability with 2 uM doxorubicin, stronger effect = lower value
# [10] = H69AR cells, compound alone cytotoxicity
# Sequence of Receptor tyrosine-protein kinase erbB-2 (Homo sapiens) (P04626 whole entry, looked up): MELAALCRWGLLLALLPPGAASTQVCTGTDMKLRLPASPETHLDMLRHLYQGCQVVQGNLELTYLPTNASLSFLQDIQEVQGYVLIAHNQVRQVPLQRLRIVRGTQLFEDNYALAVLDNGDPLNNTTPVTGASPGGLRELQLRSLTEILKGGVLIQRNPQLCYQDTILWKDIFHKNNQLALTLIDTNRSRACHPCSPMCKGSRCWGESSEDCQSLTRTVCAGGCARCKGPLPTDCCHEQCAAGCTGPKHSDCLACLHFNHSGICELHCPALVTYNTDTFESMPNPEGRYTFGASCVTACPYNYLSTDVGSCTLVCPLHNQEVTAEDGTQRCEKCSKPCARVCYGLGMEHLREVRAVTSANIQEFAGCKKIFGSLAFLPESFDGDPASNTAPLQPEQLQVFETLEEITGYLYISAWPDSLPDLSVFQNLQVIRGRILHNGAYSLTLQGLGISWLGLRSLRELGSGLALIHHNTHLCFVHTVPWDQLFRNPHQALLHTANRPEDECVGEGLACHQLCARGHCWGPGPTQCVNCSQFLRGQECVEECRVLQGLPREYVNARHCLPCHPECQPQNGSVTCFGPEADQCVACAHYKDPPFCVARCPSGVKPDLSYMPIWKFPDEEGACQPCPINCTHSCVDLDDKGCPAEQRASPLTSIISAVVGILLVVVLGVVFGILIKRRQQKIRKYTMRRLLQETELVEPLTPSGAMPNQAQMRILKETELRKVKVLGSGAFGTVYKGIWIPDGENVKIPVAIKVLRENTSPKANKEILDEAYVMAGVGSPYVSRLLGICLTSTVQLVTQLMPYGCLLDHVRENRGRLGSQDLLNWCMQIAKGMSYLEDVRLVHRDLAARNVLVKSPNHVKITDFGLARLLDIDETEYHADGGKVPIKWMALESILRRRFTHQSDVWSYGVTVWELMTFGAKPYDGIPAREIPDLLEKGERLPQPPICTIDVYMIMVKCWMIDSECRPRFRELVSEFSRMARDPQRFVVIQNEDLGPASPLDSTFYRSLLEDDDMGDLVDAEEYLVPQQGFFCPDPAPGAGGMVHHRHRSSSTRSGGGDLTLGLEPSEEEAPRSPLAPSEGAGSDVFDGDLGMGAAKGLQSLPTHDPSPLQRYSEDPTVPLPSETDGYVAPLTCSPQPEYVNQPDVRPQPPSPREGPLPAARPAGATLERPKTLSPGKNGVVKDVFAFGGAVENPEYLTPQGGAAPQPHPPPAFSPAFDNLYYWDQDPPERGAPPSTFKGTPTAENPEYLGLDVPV
SMILES,viability [1] [%],Her2 level [2],viability [3],viability [4],viability [5],differential viability (reversal) ([6]; H69AR cells + 2 uM doxorubicin),"viability [6, 9] [%]","viability [6, 10] [%]",inhibition [7],inhibition [8]
O=C(NCc1ccccc1)C1CCN(S(=O)(=O)N2CCCCCC2)CC1,85,106% (inactive),85% (inactive),109% (inactive),96.7% (inactive),3.6% (inactive),93.1,96.7,6.49% (inactive),-6.23% (inactive)
CCN(CC)S(=O)(=O)c1ccc(NC(=O)CN(c2cccc(F)c2)S(C)(=O)=O)cc1,96,84.5% (inactive),96% (inactive),88.7% (inactive),92.5% (inactive),-3.88% (inactive),96.3,92.5,-4.29% (inactive),-0.33% (inactive)
O=C(NCCC1=CCCCC1)N[C@@H](Cc1ccccc1)C(=O)O,104,114% (inactive),104% (inactive),100% (inactive),108% (inactive),14.2% (inactive),93.5,108,0.13% (inactive),0.16% (inactive)
COc1nc(OC)nc(N2CCC(C(=O)NC3CCCCCC3)CC2)n1,95.5,102% (inactive),95.5% (inactive),104% (inactive),105% (inactive),4.45% (inactive),100,105,3.6% (inactive),-2.3% (inactive)
CC1=C(C#N)C(c2ccoc2)C(C(=O)OCc2ccccc2)=C(N)S1 (stereo not given),100,88% (inactive),100% (inactive),99.5% (inactive),91.6% (inactive),-0.82% (inactive),92.4,91.6,-3.95% (inactive),0% (inactive)
CC(C)C(=O)Nc1nnc(CCc2nnc(NC(=O)C(C)C)s2)s1,99,97% (inactive),99% (inactive),106% (inactive),93.6% (inactive),2.27% (inactive),91.3,93.6,-4.61% (inactive),0.16% (inactive)
N#CCSc1nc(-c2ccccc2)cs1,86.5,98.5% (inactive),86.5% (inactive),109% (inactive),98% (inactive),-0.97% (inactive),98.9,98,-1.71% (inactive),2.58% (inactive)
CN(c1ccccc1)C(c1ccc(F)cc1)c1nnnn1CC1CCCO1 (stereo not given),104,98% (inactive),104% (inactive),97% (inactive),94.1% (inactive),6.48% (inactive),87.6,94.1,-4.32% (inactive),0.83% (inactive)
CCOC(=O)N1CCN(c2cc(=O)n(-c3ccc(OCC)cc3)c(=O)[nH]2)CC1,106,100% (inactive),106% (inactive),104% (inactive),97.5% (inactive),6.84% (inactive),90.7,97.5,-4.93% (inactive),-1.97% (inactive)
COc1ccc(C2c3sc(=O)[nH]c3SC3C4CCC(C4)C23)cc1 (stereo not given),99.5,94.5% (inactive),99.5% (inactive),80.1% (inactive),89.7% (inactive),1.93% (inactive),87.7,89.7,6.4% (inactive),5.97% (inactive)
Nc1nc(N)nc(-c2ccccc2)n1,97.5,106% (inactive),97.5% (inactive),107% (inactive),99.8% (inactive),4.35% (inactive),95.4,99.8,-1.05% (inactive),-0.16% (inactive)
COc1ccccc1OCc1ccc(C(=O)OCC2CCCO2)o1 (stereo not given),97.5,112% (inactive),97.5% (inactive),106% (inactive),100% (inactive),0.33% (inactive),99.8,100,-5.39% (inactive),-3.27% (inactive)
Cc1ccc(-n2nnnc2SCC(=O)c2cc(C)n(CC3CCCO3)c2C)cc1 (stereo not given),83.5,106% (inactive),83.5% (inactive),70.8% (inactive),86% (inactive),-9.62% (inactive),95.7,86,-5.07% (inactive),0.48% (inactive)
Cc1cc(C(=O)Nc2ccccc2C#N)n(-c2ccccc2)n1,97.5,100% (inactive),97.5% (inactive),92.8% (inactive),93.9% (inactive),-3.06% (inactive),97,93.9,2.93% (inactive),0% (inactive)
C=CCn1c(SCC(=O)O)nnc1-c1cccc(Cl)c1,116,107% (inactive),116% (inactive),103% (inactive),109% (inactive),12.6% (inactive),96.3,109,-5.19% (inactive),-3.67% (inactive)
Cc1ccc(C2Nc3ccccc3-c3nc4ccccc4n32)o1 (stereo not given),97,89.5% (inactive),97% (inactive),54.4% (inactive),38.3% (active),-18.1% (inactive),56.4,38.3,-1.37% (inactive),4.44% (inactive)

SMILES,viability [1] [%],Her2 level [2],viability [3],viability [4],viability [5],differential viability (reversal) ([6]; H69AR cells + 2 uM doxorubicin),"viability [6, 9] [%]","viability [6, 10] [%]",inhibition [7],inhibition [8]
COc1ccc(Nc2nc(OC)nc(N3CCN(c4ccc(OC)cc4)CC3)n2)cc1,123,98% (inactive),123% (inactive),66.7% (inactive),71.3% (inactive),-5.71% (inactive),77,71.3,-6.27% (inactive),-3.06% (inactive)
O=C(CCCCCN1C(=O)CCC1=O)NCc1ccccc1,103,73% (inactive),103% (inactive),100% (inactive),98.2% (inactive),13.5% (inactive),84.7,98.2,-7.97% (inactive),4.13% (inactive)
Cc1ccccc1NC(=O)N1C2CCCC1CC(NC(=O)C1CC1)C2 (stereo not given),104,95% (inactive),104% (inactive),94% (inactive),104% (inactive),10.3% (inactive),93.9,104,-7.07% (inactive),9.02% (inactive)
COc1ccc(CNC(=O)c2cc(-c3ccc(OC)c(OC)c3)on2)cc1,116,88.5% (inactive),116% (inactive),118% (inactive),94.4% (inactive),8.78% (inactive),85.6,94.4,-5.95% (inactive),-3.83% (inactive)
CC1(C)CC(=O)C(CC2=C(O)CC(C)(C)CC2=O)=C(O)C1,95,91% (inactive),95% (inactive),94.4% (inactive),102% (inactive),10.5% (inactive),91.8,102,-3.68% (inactive),-4% (inactive)
CCS(=O)(=O)NCCc1cc2c(OC)ccc(OC)c2[nH]c1=O,95.5,88.5% (inactive),95.5% (inactive),106% (inactive),98.8% (inactive),12.1% (inactive),86.8,98.8,-9.45% (inactive),0.48% (inactive)
COc1ccccc1NC(=O)CSc1nnc(CC(=O)Nc2ccccc2)n1C,96,80.5% (inactive),96% (inactive),113% (inactive),91% (inactive),-2.08% (inactive),93.1,91,-2.99% (inactive),-2% (inactive)
O=C(c1ccco1)N1CCN(/C(=N/S(=O)(=O)c2cccs2)c2ccccc2Cl)CC1,77,81% (inactive),77% (inactive),88.7% (inactive),93.1% (inactive),0.85% (inactive),92.3,93.1,-4.73% (inactive),-3.77% (inactive)
CCN(CC)c1ncc(C)c(=O)[nH]1,103,106% (inactive),103% (inactive),105% (inactive),88.8% (inactive),-5.64% (inactive),94.5,88.8,-3.47% (inactive),19% (inactive)
CN(C)c1nc(Oc2ccc(=O)n(C)n2)nc(N2CCOCC2)n1,94,98.5% (inactive),94% (inactive),95.7% (inactive),92.9% (inactive),1.74% (inactive),91.2,92.9,-4.93% (inactive),1.64% (inactive)
CCN(CC)c1ccc(-c2c(C#N)c(N)nc(OC)c2C#N)cc1,75.5,88.5% (inactive),75.5% (inactive),81.3% (inactive),79.4% (inactive),-4.16% (inactive),83.5,79.4,-1.17% (inactive),-8.36% (inactive)
COC(=O)c1oc2ccc(Br)cc2c1NC(=O)CN1CCN(C)CC1,92.5,100% (inactive),92.5% (inactive),101% (inactive),96.6% (inactive),16.2% (inactive),80.3,96.6,1.18% (inactive),0.55% (inactive)
CN(C)c1nc(N)nc(-c2nc3ccccc3s2)n1,73,89% (inactive),73% (inactive),85.1% (inactive),91.7% (inactive),6.39% (inactive),85.3,91.7,-6.62% (inactive),-1.64% (inactive)
Cn1c(=O)c2c3c(sc2n2c(SCc4ccccc4)nnc12)CCCC3,77,91.5% (inactive),77% (inactive),88.8% (inactive),87.5% (inactive),9.04% (inactive),78.4,87.5,-2.93% (inactive),-1.75% (inactive)
O=C1C(Cl)=C(N2CCOCC2)C(=O)N1CCc1ccccc1,104,84% (inactive),104% (inactive),89.3% (inactive),71.3% (inactive),0.02% (inactive),71.3,71.3,-6.27% (inactive),-1.11% (inactive)
